Reference: ChEMBL document CHEMBL4613270, “Structure-Activity Relationship Study Enables the Discovery of a Novel Berberine Analogue as the RXRα Activator to Inhibit Colon Cancer” (J Med Chem, 2020)

Test system: KM12C
Experiment: Inhibition of cell proliferation of human KM12C cells incubated for 15 hrs by MTT assay
Type: functional, cell-based
In short: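 Cells plated at 1×10⁴ per well, incubated overnight at 37 °C, then exposed to a concentration series for 15 h. MTT (5 mg/mL stock) added for 4 h at 37 °C. Formazan dissolved in DMSO and absorbance read at 570 nm. IC50 derived from the dose-response curve.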

Question: For `c1ccc2c[n+]3c(cc2c1)-c1cc2c(cc1CC3)OCO2`, which IC50 is on record?
Answer: 79.7 µM

Question: How did the IC50 turn out when `COc1cc2c(cc1OC)-c1cc3cc(OC)c(OC)cc3c[n+]1CC2` was run?
Answer: > 600 µM

Question: Which IC50 does the source give for `COc1ccc2c(c1)CC[n+]1cc3c(OC)c(OC)ccc3cc1-2` here?
Answer: 37.9 µM

Question: `COc1ccc2c(c1)CC[n+]1cc3cc(OC)c(OC)cc3cc1-2` was tested. Which IC50 did it give?
Answer: 83.5 µM

Question: With `COc1cc2c(cc1OC)-c1cc3ccccc3c[n+]1CC2` as the compound, how does the IC50 read?
Answer: > 600 µM

Question: For `COc1cc2cc3[n+](cc2cc1OC)CCc1cc2c(cc1-3)OCO2` [PSEUDOBERBERINE], which IC50 is on record?
Answer: 467 µM

Question: With `COc1ccc2cc3[n+](cc2c1)CCc1cc2c(cc1-3)OCO2` as the compound, how does the IC50 read?
Answer: 52.7 µM

Question: `COc1ccc2c(c1)CC[n+]1cc3cc4c(cc3cc1-2)OCO4` was tested. Which IC50 did it give?
Answer: 46.4 µM

Question: With `c1c2c(cc3c1OCO3)-c1cc3cc4c(cc3c[n+]1CC2)OCO4` as the compound, how does the IC50 read?
Answer: 57.2 µM

Question: Which IC50 does the source give for `COc1ccc2c(c1)CC[n+]1cc3ccccc3cc1-2` here?
Answer: 129 µM

Question: With `COc1cc2c(cc1OC)-c1cc3ccc(OC)c(OC)c3c[n+]1CC2` [PALMATINE CHLORIDE] as the compound, how does the IC50 read?
Answer: 393 µM

Question: `COc1cccc2c[n+]3c(cc12)-c1cc2c(cc1CC3)OCO2` was tested. Which IC50 did it give?
Answer: 118 µM

Question: Which IC50 does the source give for `COc1cc2c(cc1OC)-c1cc3cccc(OC)c3c[n+]1CC2` here?
Answer: 166 µM

Question: `COc1cc2c(cc1OC)-c1cc3c(OC)cccc3c[n+]1CC2` was tested. Which IC50 did it give?
Answer: 270 µM
